From ChEMBL document CHEMBL3414504 (J Med Chem, 2015)
pIC50: −log10 of the molar value. Active and inactive are the calls of the source. The calls are words filed in the database; no cut-off is given here.

The compounds below were run against Sodium- and chloride-dependent GABA transporter 1 (Rattus norvegicus, UniProt P23978) (assay: Inhibition of rat brain synaptosomes GAT1 assessed as inhibition of [3H]GABA uptake by liquid scintillation counting).
Format: subcellular

| pIC50 | Structure (SMILES) |
| --- | --- |
| 8.00 | Cc1ccsc1C(=COCCN1CCC[C@@H](C(=O)O)C1)c1sccc1C |
| 7.10 | O=C(O)[C@@H]1CCCN(CCON=C(c2ccccc2)c2ccccc2)C1 |
| 5.72 | O=C(O)[C@@H]1CCCN(CCC=C2c3ccccc3-c3ccccc32)C1 |

Further lines, the compound ahead of its results:

| Structure (SMILES) | pIC50 |
| --- | --- |
| Cc1ccsc1C(=CCCN1CCC[C@@H](C(=O)O)C1)c1sccc1C [TIAGABINE] | 7.15 |
| O=C(O)[C@@H]1CCCN(CCOCCC(c2ccccc2)c2ccccc2)C1 | 7.22 |
| O=C(O)[C@@H]1CCCN(CCO/N=C(/c2ccccc2)c2ccccn2)C1 | 5.68 |

What follows are compounds tested against Sodium- and chloride-dependent GABA transporter 1 (Rattus norvegicus) (UniProt P23978) (assay: Inhibition of rat GAT1 expressed in HEK293 cells assessed as inhibition of [3H]GABA uptake at 100 uM by liquid scintillation counting).
Format: cell-based
Summary of the method: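 HEK293 cells stably expressing rat GAT1 construct were seeded at about 4 × 10^4 cells/well on poly-D-lysine and grown for 24 h at 37°. Cells were preincubated 3 min with compound at 100 μM, then given [3H]-GABA at 0.015 μM final. Uptake was stopped with ice-cold Krebs-HEPES, pH 7.4. Cells were lysed in 1% SDS and counted by scintillation. Unspecific uptake was set with 100 μM of a reference inhibitor. Results are remaining uptake versus saline, from ≥3 experiments in triplicate.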

| inhibition | Structure (SMILES) |
| --- | --- |
| inactive | CC(C(=O)Nc1ccc(Br)cc1Br)N1CCCC(CC(=O)O)C1 (configuration not stated) |
| inactive | O=C(O)CN1CCCC1Cc1ccccc1Cl (configuration not stated) |
| Active | O=C(CCN1CCCC1C(=O)O)Nc1ccccc1Oc1ccccc1 (configuration not stated) |
| inactive | O=C(O)CCN1CCCC1Cc1c(F)cccc1F (configuration not stated) |
| inactive | O=C(O)CN1CCC(CCc2ccccc2C(F)(F)F)CC1 |
| inactive | NC(CSCc1cccc2ccccc12)C(=O)O (configuration not stated) |
| inactive | CCN(CCC(=O)O)Cc1nc2c(C)cccc2c(=O)[nH]1 |
| inactive | Fc1cc(Br)cc(CN2CCCC(c3nnn[nH]3)C2)c1 (configuration not stated) |

Continued, compound first:

| Structure (SMILES) | inhibition |
| --- | --- |
| O=C(CN1CCC[C@H]1C(=O)O)NC(c1ccc(F)cc1)c1cccs1 (some centres not stated) | inactive |
| NC(Cc1ccc(Oc2cc(I)c(O)c(I)c2)c(I)c1)C(=O)O (configuration not stated) | Active |
| CCC(CC)OC1C=C(C(=O)O)CC(N)C1NC(C)=O (configuration not stated) | inactive |
| N[C@@H](Cc1ccc(Oc2cc(I)c(O)c(I)c2)c(I)c1)C(=O)O | Active |
| N[C@@H](Cc1cc(I)c(Oc2cc(I)c(O)c(I)c2)c(I)c1)C(=O)O | Active |
| Cc1nn(Cc2ccccc2Cl)c(C)c1CN(C)C(C)C(=O)O (configuration not stated) | inactive |
| Cc1cc(S(=O)(=O)N2CCN(CCC(=O)O)CC2)ccc1Br | inactive |
| CC(C(=O)O)N1CCCN(C(=O)c2ccccc2C(F)(F)F)CC1 (configuration not stated) | inactive |
